Article PMC8777244 (Biochemistry and Biophysics Reports, 2022)

B1: DH584-719: MBP-fused truncated Nox5 dehydrogenase domain residues 584–719 (56 kDa) (protein)
chain: KLHKVDFIWINRDQRSFEWFVSLLTKLEMDQAEEAQYGRFLELHMYMTSALGKNDMKAIGLQMALDLLANKEKKDSITGLQTRTQPGRPDWSKVFQKVAAEKKGKVQVFFCGSPALAKVLKGHCEKFGFRFFQENF
modifications: left off: MBP, N-terminal, kept
B2: DH528-719: MBP-fused truncated Nox5 dehydrogenase domain residues 528–719 (∼62 kDa) (protein)
chain: PTRRIFASEHAVLIGAGIGITPFASILQSIMYRHQKRKHTCPSCQHSWIEGVQDNMKLHKVDFIWINRDQRSFEWFVSLLTKLEMDQAEEAQYGRFLELHMYMTSALGKNDMKAIGLQMALDLLANKEKKDSITGLQTRTQPGRPDWSKVFQKVAAEKKGKVQVFFCGSPALAKVLKGHCEKFGFRFFQENF
modifications: left off: MBP, N-terminal, kept
B3: DH605-719: MBP-fused truncated Nox5 dehydrogenase domain residues 605–719, contains REFBD and CMBD sequences (protein)
chain: SLLTKLEMDQAEEAQYGRFLELHMYMTSALGKNDMKAIGLQMALDLLANKEKKDSITGLQTRTQPGRPDWSKVFQKVAAEKKGKVQVFFCGSPALAKVLKGHCEKFGFRFFQENF
modifications: left off: MBP, N-terminal, kept

Columns and labels:
CaM [1] = assay: CaM binding to DHs by isothermal titration calorimetry; conditions: for Heat enthalpy change relative to DH665-719: fold of DH665-719 enthalpy
[2] = Size-exclusion chromatography, oligomeric states; type: physicochemical
Outline: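 HPLC gel filtration of amylose-purified MBP-fused NOX5 dehydrogenase domain, run against CaM and BSA references. Column equilibrated in Tris pH 7.5 (50 mM per figure legends, 20 mM per methods) with 0.2 M NaCl (0.2–0.5 M range), plus 2 mM Ca²⁺ or 1 mM EDTA. Runs at 1.0 mL/min with 280 nm detection. 2 M urea added to partially dissociate oligomers. Species assigned by elution time.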

CaM [3] = assay: CaM interaction by size-exclusion chromatography; type: binding
Outline: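 HPLC size-exclusion used a Shodex KW802.5 column at 1.0 mL/min with 280 nm detection. Buffer was Tris, pH 7.5, with 0.2 M NaCl (range 0.2–0.5 M) plus 2 mM Ca²⁺ or 1 mM EDTA. Samples were filtered through 0.45 μm. MBP-DH constructs, alone or mixed with CaM or Dansyl-CaM, were compared with BSA. Collected fractions were assayed for Dansyl fluorescence.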

Dynamic light scattering = type: physicochemical
Outline: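 DLS was run on a DynaPro NanoStar. Samples at 1 mg/mL in 50 mM Tris, pH 7.5, were filtered through 0.45 then 0.1 μm and equilibrated 2 min at 25 °C. Acquisition was 5 s, with minimum peak intensity 1% and correlation cut-offs of 0.5 and 100,000 μs. Ten autocorrelation functions were averaged and fitted to decaying exponentials for the diffusion coefficient. Rh was calculated assuming spheres.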

[4] = Solubility of DH proteins in bacterial expression; type: physicochemical; conditions: E. coli expression
[5] = 1 mg/mL, 50 mM Tris, pH 7.5, 25 °C

Row | Molecule | Heat enthalpy change relative to DH665-719 (CaM [1]) | SEC elution time, major peak ([2]; 50 mM Tris, pH 7.5, 0.2 M NaCl) [min] | SEC elution time, very minor peak (monomer) ([2]; 50 mM Tris, pH 7.5, 0.2 M NaCl) [min] | SEC elution time, monomer, 2 M urea ([2]; 2 M urea, 50 mM Tris, pH 7.5, 0.2 M NaCl, Species 1) [min] | SEC elution time, dimer, 2 M urea ([2]; 2 M urea, 50 mM Tris, pH 7.5, 0.2 M NaCl, Species 2) [min] | SEC elution time, trimer, 2 M urea ([2]; 2 M urea, 50 mM Tris, pH 7.5, 0.2 M NaCl, Species 3 (∼168 kDa)) [min] | SEC elution time, tetramer, 2 M urea ([2]; 2 M urea, 50 mM Tris, pH 7.5, 0.2 M NaCl, Species 4 (∼224 kDa)) [min] | Dominant oligomer, high ionic strength ([2]; >0.25 M NaCl) | Effect of DTT and Ca^2+ on HPLC profile ([2]; reducing agent DTT and Ca^2+ ions) | Effect of CaM on DH oligomer (CaM [3]; CaM binding, Ca^2+) | Decay of autocorrelation function (Dynamic light scattering; [5]) [μs] | Hydrodynamic radius (Rh) (Dynamic light scattering; [5]) [nm] | Poly-distribution (%pd) (Dynamic light scattering; [5]) [%] | Estimated average molecular weight (DLS) (Dynamic light scattering; Raleigh sphere assumption, qualitative) [kDa] | Stoichiometry, ITC CaM/DH (CaM [1]; CaM (titrant) into DH (near 2 μM), 50 mM Tris, pH 7.5, 2 mM Ca^2+, 25 °C, MBP-fused DH) | Share of D-CaM in DH fractions (CaM [3]; equal amounts of D-CaM and DH528-719, Ca^2+) | Solubility [4] | Stoichiometry nCaM/DH, ITC at high DH concentration (CaM [1]; CaM into 20–50 μM DH, Ca^2+, low value attributed to DH degradation)
1 | B1 | approximately double | 6.7 | ~9.5 | 9.52 | 8.02 | 7.25 | 6.71 | favors trimer formation | did not affect its HPLC profile | the dimer disappeared | > 100 | 8.3 | 42.5 | ~450 | – | – | – | –
2 | B2 | approximately double | – | – | – | – | – | – | – | – | – | – | – | – | – | 1.18 ± 0.05 | approximately half | most soluble | –
3 | B3 | approximately double | – | – | – | – | – | – | – | – | – | – | – | – | – | – | – | – | lower than 1
